From ChEMBL document CHEMBL1765044, “3-Hydroxypyrimidine-2,4-diones as an inhibitor scaffold of HIV integrase” (J Med Chem, 2011) come the findings set out here.

Usually pIC50 stands for the negative decadic logarithm of the IC50, by convention in mol/L. As a reminder, the pEC50 is −log10 of the EC50, conventionally taken in molar units.

pEC50, pIC50: −log10 of the molar value.

The subject of series [1] is Human immunodeficiency virus 1. Put plainly: Fold resistance, ratio for Human immunodeficiency virus 1 NL4-3 reverse transcriptase K103N mutant to wild-type Human immunodeficiency virus 1 NL4-3 reverse transcriptase. In a few lines: (§1)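 HIV-1 NL4-3 strains carrying the reverse transcriptase K103N or Y181C mutation were tested in MAGI R5 cells, with the NNRTI TNK-651 as control. Fold-resistance is the mutant/wild-type ratio.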

Series [2] has as its system Human immunodeficiency virus 1. Put plainly: Fold resistance, ratio for Human immunodeficiency virus 1 NL4-3 reverse transcriptase Y181C mutant to wild-type Human immunodeficiency virus 1 NL4-3 reverse transcriptase. In a few lines:
as §1

The nature of series [3]: Inhibition of Human immunodeficiency virus recombinant integrase 3'-processing activity expressed in Escherichia coli after 60 mins using [32P]-labeled oligonucleotide substrate by densitometric analysis.
A short description of series [4]: Inhibition of HIV recombinant integrase strand transfer activity expressed in Escherichia coli after 60 mins using [32P]-labeled oligonucleotide substrate by densitometric analysis. Details: species or system Human immunodeficiency virus.
Series [5] concerns Human immunodeficiency virus 1. Put plainly: Antiviral activity against Human immunodeficiency virus 1 3B infected in CEM-SS cells assessed as reduction in virus-induced cytopathic effect at 10 uM after 6 days. The format is functional. Further details: scale not given: the % may be the effect or the level left. In outline:
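CEM-SS cells were mixed with pre-titered HIV-1 IIIB and the compound at a single 10 μM and incubated for 6 days. Virus dose was set to give 70–95% viability loss in virus-control wells. CPE reduction (cytoprotection) and cell viability were read by MTS. Plates included cell, virus, compound-toxicity and colorimetric control wells, with AZT as positive control.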
Background: Damage to the host cells serves as the signal in cytopathic effect assays.

The subject of series [6] is Human immunodeficiency virus 1. In words: Antiviral activity against Human immunodeficiency virus 1 3B infected in human CEM-SS cells assessed as cytoprotection against virus-induced toxicity at 10 uM after 6 days by MTS assay. The class given is functional. In outline: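 Single-concentration screen at 10 μM, run only on compounds with strand-transfer IC50 ≤10 μM. CPE reduction (%) and cell viability (%) assessed by MTS; AZT positive control.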

Series [7] concerns Human immunodeficiency virus 1. In words: Antiviral activity against Human immunodeficiency virus 1 3B infected in CEM-SS cells assessed as inhibition of viral replication after 6 days. The format is functional, organism-based. The settings on record: 144 h. In a few lines: (§2)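 CEM-SS cells mixed with pre-titered HIV-1 IIIB (titer chosen so virus-control wells lose 70–95% viability) plus compound in dose response, incubated 6 days. Viability read by MTS; controls are cells alone, cells+virus, cells+compound and compound alone. EC50 is the concentration protecting 50% against virus-induced loss; CC50 is the concentration killing 50% of cells; TI = CC50/EC50. AZT used as positive control.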

The subject of the next series is CEM-SS. In words: (§3) Cytotoxicity against human CEM-SS cells infected with Human immunodeficiency virus 1 3B after 6 days by MTS assay. The format is cell-based. The settings on record: cem-ss, 144 h. In a few lines:
as §2
(Formazan colour is commonly taken as a measure of viable cells.)

Series [8] can be described thus: Therapeutic index, ratio of CC50 for human CEM-SS cells to EC50 for Human immunodeficiency virus 1 3B. The class given is cell-based. The note with it: read-out: TI. In a few lines:
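CEM-SS cells mixed with HIV-1 IIIB and compound, incubated 6 days; virus pre-titered so control wells lose 70–95% viability. Cytoprotection (EC50) and cytotoxicity in uninfected compound-only wells (CC50) read by MTS from dose-response. TI calculated as CC50/EC50. Controls: cells only, virus only, and compound only (colorimetric). AZT served as positive control.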

Series [9] deals with Human immunodeficiency virus 1. The note with it: NL4-3.
Series [10] relates to Human immunodeficiency virus 1. Put plainly: Ratio of IC50 for Human immunodeficiency virus 1 NL4-3 integrase Y143R mutant to IC50 for wild-type Human immunodeficiency virus 1 NL4-3 integrase. In a few lines: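 Recombinant HIV-1 integrase (wild type or mutant) was expressed in E. coli, with 10% glycerol in all buffers. Reactions were stopped with EDTA/formamide dye. IC50 came from a logistic nonlinear fit; the ratio is IC50 mutant/WT from two independent experiments.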

Series [11] has as its system Human immunodeficiency virus 1. The note with it: NL4-3. This is another data set of the same source.
The test system of series [12] is Human immunodeficiency virus 1. In words: Fold resistance, ratio of EC50 for raltegravir-resistant Human immunodeficiency virus 1 1556-1 expressing integrase Y143C mutant to EC50 for raltegravir-resistant Human immunodeficiency virus 1 1556-1 expressing wild-type integrase. The format is functional.
The nature of series [13]: as §3. The class given is cell-based. The settings on record: CEM-SS cells infected with HIV-1 3B, read-out: TC50. In a few lines:
as §2

Series [14] is described as follows: Cytotoxicity against human MT4 cells infected with raltegravir-resistant Human immunodeficiency virus 1 8070-2. The format is cell-based. The settings on record: MT4 cells infected with raltegravir-resistant HIV-1 8070-2, read-out: TC50 (the source's name).
Series [15] is described as follows: Cytotoxicity against human MT4 cells infected with raltegravir-resistant Human immunodeficiency virus 1 1556-1. The class given is cell-based. The note with it: MT4 cells infected with raltegravir-resistant HIV-1 1556-1, read-out: TC50 (the source's name).
Series [16] is described as follows: Cytotoxicity against human MT4 cells infected with raltegravir-resistant Human immunodeficiency virus 1 4736-2. The format is cell-based. The settings on record: MT4 cells infected with raltegravir-resistant HIV-1 4736-2, read-out: TC50 (the source's name).

Turning to `CC(C)c1c(Cc2ccccc2)n(COCc2ccc(F)cc2)c(=O)n(O)c1=O`, the Ratio in series [1] worked out at 16; in series [2] it was 48.
With `CC(C)c1c(Cc2ccc(F)cc2)n(COCc2ccc(F)cc2)c(=O)n(O)c1=O`, the results for the pIC50 in [3] and in [4] were under 3.95 and 5.26, respectively.
Turning to `CCc1c(Cc2ccccc2)c(=O)[nH]c(=O)n1COCc1ccc(F)cc1`, the Activity turned out to be 10% in series [5] and 92% in series [6].
For `CC(C)c1c(Cc2ccccc2)n(COCc2ccc(F)cc2)c(=O)n(C)c1=O`, the pIC50 in series [3] and in series [4] was under 3.95 in each case.
For `CC(C)c1c(Cc2ccc(F)cc2)n(COCc2ccccc2)c(=O)n(O)c1=O`, the negative logarithm of the IC50 (pIC50) is under 3.95 in series [3] and 5.14 in series [4]. Besides, the Activity in [6] turned out to be 100%. In addition, the pEC50 in series [7] was 5.96. The same molecule returned a CC50 in the series with CEM-SS of over 20 µM. The selectivity ratio in series [8] is over 18.
For `Cc1cn(Cc2ccccc2)c(=O)n(O)c1=O`, the pIC50 in [3] and in series [4] was under 3.95 in each case.
Regarding `CC(C)c1c(Cc2ccccc2)n(COCc2ccc(F)cc2F)c(=O)n(O)c1=O`, the results for the pIC50 in series [3] and in [4] were under 3.95 and 5.32, respectively. Also, the Activity in series [6] is 100%. Further, in [7], the pEC50 was 5.68. In the series on CEM-SS, the CC50 is over 100 µM. In addition, the selectivity ratio in series [8] was over 47.
`CCc1c(Cc2ccccc2)c(=O)n(O)c(=O)n1COCc1ccccc1`: the pIC50 was under 3.95 in [3] and 4.44 in series [4].
Take `CC(C)c1c(Cc2ccccc2)n(Cc2ccccc2)c(=O)n(O)c1=O`: the pIC50 in series [3] was under 3.95; in [4] it was 4.55.
For `Cc1cn(Cc2ccc(F)cc2)c(=O)n(O)c1=O`, the pIC50 in [3] and in series [4] was under 3.95 in each case.
For the molecule `CC(C)c1c(Cc2ccccc2)n(CCc2ccc(F)cc2)c(=O)n(O)c1=O`, the results for the pIC50 in [3] and in series [4] were under 3.95 and 4.34, respectively.
For the molecule `CCc1c(Cc2ccccc2)c(=O)[nH]c(=O)n1COCc1ccccc1`, the Activity in [5] was 48%; in [6] it was 100%.
Turning to `CC(C)c1c(Cc2ccccc2)n(COCCCc2ccc(F)cc2)c(=O)n(O)c1=O`, the results for the pIC50 in [3] and in [4] were under 3.95 and 5.49, respectively. The figures for the Activity in series [5] and in [6] were 30% and 92%, respectively.
Turning to `CCc1c(Cc2ccccc2)n(Cc2ccccc2)c(=O)n(O)c1=O`, the pIC50 in series [3] and in series [4] was under 3.95 each time.
For `COn1c(=O)c(C(C)C)c(Cc2ccccc2)n(COCc2ccc(F)cc2)c1=O`, the negative logarithm of the IC50 (pIC50) in series [3] and in series [4] was under 3.95 throughout.
Regarding `CCc1c(Cc2ccccc2)n(COCc2ccccc2)c(=O)n(O)c1=O`, the pIC50 in series [3] was under 3.95; in series [4], 5.09.
For `CC(C)c1c(Cc2ccc(F)cc2)n(Cc2ccccc2)c(=O)n(O)c1=O` the same measures were under 3.95 and 4.49.
As to `CC(C)c1c(Cc2ccccc2)n(CCCc2ccc(F)cc2)c(=O)n(O)c1=O`, the results for the negative logarithm of the IC50 (pIC50) in series [3] and in series [4] were under 3.95 and 6.36, respectively. The Activity is 12% in series [5] and 97% in series [6].
For the molecule `CC(C)c1c(Cc2ccccc2)n(Cc2ccc(F)cc2)c(=O)n(O)c1=O`, the pIC50 was under 3.95 in series [3] and 4.66 in series [4].
On the same counts, the results for `CCc1c(Cc2ccccc2)n(Cc2ccc(F)cc2)c(=O)n(O)c1=O` are under 3.95 and 4.62.
On the same counts, the results for `CC(C)c1c(Cc2ccccc2)n(COCc2ccc(F)cc2)c(=O)[nH]c1=O` are under 3.95 and under 3.95.
Consider `CC(C)c1c(Cc2ccccc2)n(CCCCc2ccc(F)cc2)c(=O)n(O)c1=O`, for which the pIC50 was under 3.95 in series [3] and 6.25 in series [4]. The Activity is listed as 6% in series [5] and 94% in [6].
`O=c1c2ccccc2n(Cc2ccc(F)cc2)c(=O)n1O`: the pIC50 in series [3] is under 3.95.
With `Cc1cn(COCc2ccccc2)c(=O)n(O)c1=O`, the negative-log IC50 (pIC50) in series [3] was under 3.95; in series [4], 4.12.
On the same counts, the results for `CCc1c(Cc2ccccc2)c(=O)n(O)c(=O)n1COCc1ccc(F)cc1` are under 3.95 and 4.96.
For `Cc1nnc(C(=O)NC(C)(C)c2nc(C(=O)NCc3ccc(F)cc3)c(O)c(=O)n2C)o1` [RALTEGRAVIR], the Ratio IC50 in series [9] was 139; in series [10], 24; in [11], 8. Further, in series [12], the “Ratio EC50” value was over 855.
Take `O=c1c2ccccc2n(Cc2ccccc2)c(=O)n1O`: the pIC50 in series [3] was under 3.95.
For the molecule `CC(C)c1c(Cc2ccccc2)n(COCCCCc2ccc(F)cc2)c(=O)n(O)c1=O`, the negative-log IC50 (pIC50) is under 3.95 in [3] and 5.35 in series [4]. Besides, the Activity in series [5] came to 12%; in series [6], 88%.
On the same counts, the results for `CC(C)c1c(Cc2ccccc2)n(COCCc2ccc(F)cc2)c(=O)n(O)c1=O` are under 3.95, 5.80, 27% and 83%.
As for `CC(C)c1c(Cc2ccccc2)n(COCc2cccc(Cl)c2F)c(=O)n(O)c1=O`, the pIC50 is under 3.95 in series [3] and 5.64 in series [4]. Further, in series [6], the Activity is 100%. Besides, the pEC50 in series [7] is 6.02. The CC50 at 144 h in [13] is over 100 µM. Moreover, the selectivity ratio in series [8] was over 105. Also, the Ratio IC50 was determined as 14 in [9], 5 in series [10] and 5 in series [11]. Further, the “Ratio EC50” value in series [12] is on record as over 1.7. Further, the CC50 in [14], in [15] and in series [16] was 2 µM in each case.
As for `CC(C)c1c(Cc2ccc(F)cc2)n(Cc2ccc(F)cc2)c(=O)n(O)c1=O`, the results for the pIC50 in [3] and in [4] were under 3.95 and 4.14, respectively.
